Test results: ChEMBL document CHEMBL4715835, “Lipidic synthetic alkaloids as SK3 channel modulators. Synthesis and biological evaluation of 2-substituted tetrahydropyridine derivatives with potential anti-metastatic activity” (Eur J Med Chem, 2020)
The source made the active and inactive calls. The calls are words filed in the database; no cut-off is given here.

Tests used:
[1] = Toxicity in human HCT-116 cells assessed as reduction in cell number after 48 hrs by Hoechst 33342 staining based assay
Procedure, shortened: (§1)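 4000 cells per well. Cells exposed 24 h after seeding to 6 concentrations ([…]) for 48 h. They were then fixed in cold 90% ethanol/5% acetic acid for 20 min and nuclei stained with Hoechst 33342. Plates imaged on a high-content reader. IC₅₀ calculated; normal diploid skin fibroblasts served as control cells.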

MDA-MB-435 [2] = test: Toxicity in human MDA-MB-435 cells assessed as mortality at 1 uM measured after 24 hrs by MTT assay relative to control; format: cell-based; details: mda-mb-435, 24 h
Procedure, shortened: (§2)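 MTT viability assay: about 4 × 10⁴ MDA-MB-435s cells seeded in triplicate with the molecules (tested series 100 nM, 300 nM, 1 µM, 3 µM, 10 µM) and kept 24 h at 37 °C. Medium was then removed and cells incubated 45 min at 37 °C with tetrazolium salt, which viable cells reduce to formazan. Results given as % mortality.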

MDA-MB-435 [3] = test: Toxicity in human MDA-MB-435 cells assessed as mortality at 3 uM measured after 24 hrs by MTT assay relative to control; format: cell-based; details: mda-mb-435, 24 h; procedure, shortened: as §2
[4] = Toxicity in human Huh-7 cells assessed as reduction in cell number after 48 hrs by Hoechst 33342 staining based assay; procedure, shortened: as §1
[5] = Toxicity in human MDA-MB-231 cells assessed as reduction in cell number after 48 hrs by Hoechst 33342 staining based assay; procedure, shortened: as §1
[6] = Toxicity in human PC-3 cells assessed as reduction in cell number after 48 hrs by Hoechst 33342 staining based assay; procedure, shortened: as §1
[7] = Toxicity in human MCF7 cells assessed as reduction in cell number after 48 hrs by Hoechst 33342 staining based assay; procedure, shortened: as §1
[8] = Toxicity in human Caco-2 cells assessed as reduction in cell number after 48 hrs by Hoechst 33342 staining based assay; procedure, shortened: as §1
[9] = Toxicity in human NCI-H727 cells assessed as reduction in cell number after 48 hrs by Hoechst 33342 staining based assay; procedure, shortened: as §1
[10] = Toxicity in human skin fibroblasts assessed as reduction in cell number after 48 hrs by Hoechst 33342 staining based assay; format: tissue-based, Fibroblast; procedure, shortened: as §1
MDA-MB-435 [11] = test: Toxicity in human MDA-MB-435 cells assessed as mortality at 10 uM measured after 24 hrs by MTT assay relative to control; format: cell-based; details: mda-mb-435, 24 h; procedure, shortened: as §2
MDA-MB-435 [12] = test: Effect on calcium influx in human MDA-MB-435 cells harboring siRNA and siCTL at 300 nM measured after 1 hr by Fura2-AM dye based fluorescence assay; format: functional, cell-based
Procedure, shortened: (§3)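 Constitutive Ca²⁺ entry in MDA-MB-435s shRD or shSK3 cells, measured 48 h after transfection with 30 nM siOrai1 or siCTL. Cells were treated 1 h with compound and loaded with Fura2-AM for 45 min at 37 °C. They were then resuspended in Ca²⁺-free solution for 20 s before 2 mM CaCl₂ was added. Emission read at 510 nm with 340/380 nm excitation. Steady-state signal normalized to control. Three experiments in triplicate.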

[13] = molecular target: Small conductance calcium-activated potassium channel protein 3 (Homo sapiens) (UniProt Q9UGI6); test: Inhibition of SK3 (unknown origin) expressed in HEK293 cells assessed as reduction in channel current at 2 uM with 0 mV holding potential by patch clamp electrophysiological method; format: cell-based
Chain of Small conductance calcium-activated potassium channel protein 3 (Homo sapiens) (Q9UGI6 whole entry): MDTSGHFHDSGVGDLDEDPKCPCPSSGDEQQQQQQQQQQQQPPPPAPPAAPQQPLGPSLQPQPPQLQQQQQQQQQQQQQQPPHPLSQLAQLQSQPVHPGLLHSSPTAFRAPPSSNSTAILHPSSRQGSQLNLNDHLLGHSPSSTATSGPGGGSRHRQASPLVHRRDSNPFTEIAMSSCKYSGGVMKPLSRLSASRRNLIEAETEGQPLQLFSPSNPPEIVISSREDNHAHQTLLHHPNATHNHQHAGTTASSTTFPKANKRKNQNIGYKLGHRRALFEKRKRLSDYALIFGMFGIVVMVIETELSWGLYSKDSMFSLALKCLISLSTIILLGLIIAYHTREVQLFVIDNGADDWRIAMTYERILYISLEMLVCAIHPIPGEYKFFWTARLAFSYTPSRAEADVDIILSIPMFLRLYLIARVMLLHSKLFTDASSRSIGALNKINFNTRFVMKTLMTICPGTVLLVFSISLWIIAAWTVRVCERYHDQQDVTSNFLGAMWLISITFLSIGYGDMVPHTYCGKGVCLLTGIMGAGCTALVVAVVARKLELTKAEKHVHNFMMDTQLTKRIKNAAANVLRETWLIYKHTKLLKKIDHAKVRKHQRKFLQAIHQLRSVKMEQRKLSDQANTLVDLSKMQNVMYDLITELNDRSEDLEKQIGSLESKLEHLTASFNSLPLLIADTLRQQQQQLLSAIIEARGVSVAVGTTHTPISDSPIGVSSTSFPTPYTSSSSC
Procedure, shortened: (§4)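 Patch clamp on HEK-293 cells stably expressing SK3 (lentiviral). Compound added acutely; DMSO/methanol was the vehicle, and runs with or without apamin. Ramp from −80 to +80 mV, holding at 0 mV, 500 ms ramps at 4 s intervals. Current analyzed at 0 mV to minimize chloride currents, followed as a time course. Pipette solution adjusted to pH 7.2 with KOH.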

MDA-MB-435 [14] = test: Antimetastatic activity against human MDA-MB-435 cells assessed as reduction in cell migration at 100 to 300 nM after 24 hrs by crystal violet staining based assay relative to control; design: scale not given: the % may be the effect or the level left; details: dose 100-300 nM
MDA-MB-435 [15] = test: Antimetastatic activity against human MDA-MB-435 cells assessed as reduction in cell migration at 1 uM after 24 hrs by […] relative to control; format: functional; design: scale not given: the % may be the effect or the level left
[16] = molecular target: Small conductance calcium-activated potassium channel protein 3 (Homo sapiens) (UniProt Q9UGI6); test: Inhibition of SK3 in human MDA-MB-435 cells harboring SK3 shRNA assessed as reduction in Ca2+ influx at 300 nM measured after 1 hr by Fura2-AM dye based fluorescence assay; format: cell-based; procedure, shortened: as §3
MDA-MB-435 [17] = test: Antimetastatic activity against human MDA-MB-435 cells harboring shRNA assessed as reduction in cell migration at 100 to 300 nM after 24 hrs […]; format: functional, cell-based; details: dose 100-300 nM
MDA-MB-435 [18] = test: Inhibition of SK3/Orai1 in human MDA-MB-435 cells harboring SK3 shRNA assessed as reduction in Ca2+ influx at 300 nM measured after 1 hr by Fura2-AM dye based fluorescence assay relative to control; format: cell-based; procedure, shortened: as §3
[19] = molecular target: Small conductance calcium-activated potassium channel protein 3 (Homo sapiens) (UniProt Q9UGI6); test: Inhibition of SK3 (unknown origin) expressed in HEK293 cells assessed as reduction in channel current at 2 uM with 0 mV holding potential in presence of -apamin by patch clamp electrophysiological method; format: cell-based; procedure, shortened: as §4
[20] = molecular target: ORAI1/STIM1 (Homo sapiens) (UniProt Q96D31+Q13586); test: Inhibition of STIM1/Orai1 (unknown origin) expressed in HEK293 cells assessed as reduction in Ca2+-release activated Ca2+ entry current at 2 uM by whole cell patch clamp electrophysiological method; format: cell-based
Chain of ORAI1/STIM1 (Homo sapiens) (Q13586 23-685 partner limits assumed): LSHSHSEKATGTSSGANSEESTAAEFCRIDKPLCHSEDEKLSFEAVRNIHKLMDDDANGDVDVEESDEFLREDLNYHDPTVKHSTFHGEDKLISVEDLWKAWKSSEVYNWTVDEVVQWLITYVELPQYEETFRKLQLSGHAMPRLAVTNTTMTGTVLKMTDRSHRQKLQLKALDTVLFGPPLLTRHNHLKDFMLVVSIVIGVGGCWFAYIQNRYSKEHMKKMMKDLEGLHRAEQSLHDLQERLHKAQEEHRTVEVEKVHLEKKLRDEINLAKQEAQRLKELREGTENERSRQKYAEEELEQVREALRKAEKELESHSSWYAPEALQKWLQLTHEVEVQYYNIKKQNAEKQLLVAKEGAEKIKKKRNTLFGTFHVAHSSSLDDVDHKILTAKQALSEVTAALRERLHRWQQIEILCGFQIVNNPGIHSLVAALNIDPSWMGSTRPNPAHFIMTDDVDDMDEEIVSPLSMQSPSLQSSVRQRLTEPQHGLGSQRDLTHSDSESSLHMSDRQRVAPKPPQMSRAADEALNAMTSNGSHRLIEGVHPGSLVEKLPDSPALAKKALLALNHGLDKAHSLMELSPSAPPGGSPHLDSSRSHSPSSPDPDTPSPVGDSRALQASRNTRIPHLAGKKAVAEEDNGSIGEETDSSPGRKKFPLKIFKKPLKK
Chain of ORAI1/STIM1 (Homo sapiens) (Q96D31 whole entry): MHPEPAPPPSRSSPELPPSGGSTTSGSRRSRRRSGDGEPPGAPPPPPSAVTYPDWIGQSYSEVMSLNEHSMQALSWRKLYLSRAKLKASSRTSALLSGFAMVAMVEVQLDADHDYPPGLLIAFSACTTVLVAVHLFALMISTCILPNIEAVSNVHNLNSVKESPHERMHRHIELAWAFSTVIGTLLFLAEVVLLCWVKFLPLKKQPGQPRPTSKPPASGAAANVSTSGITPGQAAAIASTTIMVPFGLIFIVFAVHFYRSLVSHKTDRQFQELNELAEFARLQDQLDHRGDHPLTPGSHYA

[21] = molecular target: Small conductance calcium-activated potassium channel protein 3 (Homo sapiens) (UniProt Q9UGI6); test: Inhibition of SK3 (unknown origin) expressed in HEK293 cells assessed as reduction in channel current at 2 uM with 0 mV holding potential measured within 10 secs by patch clamp electrophysiological method relative to control; format: cell-based; details: time 10.0 sec; procedure, shortened: as §4
MDA-MB-435 [22] = test: Effect on calcium influx in human MDA-MB-435 cells harboring siRNA and siOrai1 at 300 nM measured after 1 hr by Fura2-AM dye based fluorescence assay; format: functional, cell-based; procedure, shortened: as §3
[23] = molecular target: Small conductance calcium-activated potassium channel protein 3 (Homo sapiens) (UniProt Q9UGI6); test: Inhibition of SK3 in human MDA-MB-435 cells harboring SK3 shRNA assessed as reduction in Ca2+ influx at 1 uM measured after 1 hr by Fura2-AM dye based fluorescence assay; format: cell-based; procedure, shortened: as §3
MDA-MB-435 [24] = test: Inhibition of SK3/Orai1 in human MDA-MB-435 cells harboring SK3 shRNA assessed as reduction in Ca2+ influx at 1 uM measured after 1 hr by Fura2-AM dye based fluorescence assay; format: cell-based; procedure, shortened: as §3
[25] = molecular target: Small conductance calcium-activated potassium channel protein 3 (Homo sapiens) (UniProt Q9UGI6); test: Inhibition of SK3 (unknown origin) expressed in HEK293 cells assessed as reduction in channel current at 10 uM with 0 mV holding potential in presence of -apamin by patch clamp electrophysiological method; format: cell-based; procedure, shortened: as §4
[26] = molecular target: Small conductance calcium-activated potassium channel protein 3 (Homo sapiens) (UniProt Q9UGI6); test: Inhibition of SK3 (unknown origin) expressed in HEK293 cells assessed as reduction in channel current at 10 uM with 0 mV holding potential measured within 100 secs by patch clamp electrophysiological method relative to control; format: cell-based; details: time 100.0 sec; procedure, shortened: as §4
MDA-MB-435 [27] = test: Antimetastatic activity against human MDA-MB-435 cells harboring SK3 shRNA assessed as reduction in cell migration after 24 hrs by […]; format: functional, cell-based
MDA-MB-435 [28] = test: Effect on calcium influx in human MDA-MB-435 cells harboring siRNA and siCTL at 1 uM measured after 1 hr by Fura2-AM dye based fluorescence assay; format: functional, cell-based; procedure, shortened: as §3
[29] = molecular target: Small conductance calcium-activated potassium channel protein 3 (Homo sapiens) (UniProt Q9UGI6); test: Inhibition of SK3 (unknown origin) expressed in HEK293 cells assessed as reduction in channel current at 10 uM with 0 mV holding potential by patch clamp electrophysiological method; format: cell-based; procedure, shortened: as §4
MDA-MB-435 [30] = test: Antimetastatic activity against human MDA-MB-435 cells harboring shRNA assessed as reduction in cell migration at 3 uM after 24 hrs by […] relative to control; format: functional; design: scale not given: the % may be the effect or the level left
MDA-MB-435 [31] = test: Effect on calcium influx in human MDA-MB-435 cells harboring siRNA and siOrai1 at 1 uM measured after 1 hr by Fura2-AM dye based fluorescence assay; format: functional, cell-based; procedure, shortened: as §3
MDA-MB-435 [32] = test: Antimetastatic activity against human MDA-MB-435 cells harboring shRNA assessed as reduction in cell migration at 0.3 to 3 uM after 24 hrs by […]; format: functional, cell-based; details: dose 0.3-3 µM

Compound | IC50 at 48 h [1] | mortality (MDA-MB-435 [2]) | mortality (MDA-MB-435 [3]) | IC50 at 48 h [4] | IC50 at 48 h [5] | IC50 at 48 h [6] | IC50 at 48 h [7] | IC50 at 48 h [8] | IC50 at 48 h [9] | IC50 at 48 h [10] | mortality (MDA-MB-435 [11]) | further results
CCCCCCCCCCCCCCCCCCC[C@H](O)C[C@@H]1C=CCCN1C | > 25 µM | 30% | 30% | > 25 µM | > 25 µM | > 25 µM | > 25 µM | 14 µM | > 25 µM | > 25 µM | – | –
CCCCCCCCCCCCCCCCCC(O)Cc1ccccn1 (configuration not stated) | – | 0% | – | – | – | – | – | – | – | – | 0% | –
CCCCCCCCCCCCCCCCCCCC(O)Cc1ccccn1 (configuration not stated) | – | 20% | 20% | – | – | – | – | – | – | – | – | –
CCCCCCCCCCCCCCCCC[C@H](O)C[C@@H]1C=CCCN1C | > 25 µM | 0% | – | > 25 µM | > 25 µM | > 25 µM | > 25 µM | 16 µM | > 25 µM | > 25 µM | 0% | Activity (MDA-MB-435 [12]): inactive; inhibition [13]: 90%; Activity (MDA-MB-435 [14]): <=60%; Activity (MDA-MB-435 [15]): <=60%; inhibition [16]: inactive; Activity (MDA-MB-435 [17]): inactive; inhibition (MDA-MB-435 [18]): < 40%; inhibition [19]: Active; inhibition [20]: inactive; inhibition [21]: 50%; Activity (MDA-MB-435 [22]): inactive
CCCCCCCCCCCCCCCCCC(Cc1ccccn1)OC (configuration not stated) | – | 0% | – | – | – | – | – | – | – | – | 0% | –
CCCCCCCC/C=C\CCCCCCC[C@H](C[C@@H]1C=CCCN1C)OC(C)=O | 9 µM | 0% | – | 10 µM | 10 µM | 8 µM | 15 µM | 9 µM | 19 µM | 13 µM | 70% | inhibition [23]: inactive; inhibition (MDA-MB-435 [24]): Active; inhibition [25]: Active; inhibition [26]: 50%; Activity (MDA-MB-435 [15]): 40%; Activity (MDA-MB-435 [27]): Dose-dependent effect; Activity (MDA-MB-435 [28]): inactive; inhibition [29]: 70%; Activity (MDA-MB-435 [30]): <=40%; Activity (MDA-MB-435 [31]): inactive; Activity (MDA-MB-435 [32]): inactive
CCCCCCCCCCCCCCCCCC(Cc1cccc[n+]1C)OC.Cc1ccc(S(=O)(=O)[O-])cc1 (configuration not stated) | – | 30% | – | – | – | – | – | – | – | – | 80% | –
CCCCCCCCCCCCCCCCC[C@@H](C[C@@H]1C=CCCN1C)OC(C)=O | 24 µM | 0% | – | > 25 µM | 22 µM | 26 µM | > 25 µM | 9 µM | > 25 µM | 24 µM | 20% | –
CCCCCCCCCCCCCCCCCCCC(Cc1ccccn1)OC (configuration not stated) | – | 20% | 20% | – | – | – | – | – | – | – | – | –
COc1cccc2c1C(=O)c1c(O)c3c(c(O)c1C2=O)C[C@@](O)(C(=O)CO)C[C@@H]3O[C@H]1C[C@H](N)[C@H](O)[C@H](C)O1 [DOXORUBICIN] | 0.12 µM | – | – | – | – | 0.12 µM | – | 0.17 µM | 0.66 µM | 0.03 µM | – | –
